# High-throughput results (PubChem)
# Rin1-Abl PPI inh: human Rin1-Abl interaction inhibition | TR-FRET Rin1/Abl binding, biochemical | inhibition, % at 7.35 µM | hit rate 0.4% among 360,000 | P00519+Q13671; in the data active means inhibition above about 5%, passing the limit was not always enough
# Target sequence (P00519 whole entry, looked up): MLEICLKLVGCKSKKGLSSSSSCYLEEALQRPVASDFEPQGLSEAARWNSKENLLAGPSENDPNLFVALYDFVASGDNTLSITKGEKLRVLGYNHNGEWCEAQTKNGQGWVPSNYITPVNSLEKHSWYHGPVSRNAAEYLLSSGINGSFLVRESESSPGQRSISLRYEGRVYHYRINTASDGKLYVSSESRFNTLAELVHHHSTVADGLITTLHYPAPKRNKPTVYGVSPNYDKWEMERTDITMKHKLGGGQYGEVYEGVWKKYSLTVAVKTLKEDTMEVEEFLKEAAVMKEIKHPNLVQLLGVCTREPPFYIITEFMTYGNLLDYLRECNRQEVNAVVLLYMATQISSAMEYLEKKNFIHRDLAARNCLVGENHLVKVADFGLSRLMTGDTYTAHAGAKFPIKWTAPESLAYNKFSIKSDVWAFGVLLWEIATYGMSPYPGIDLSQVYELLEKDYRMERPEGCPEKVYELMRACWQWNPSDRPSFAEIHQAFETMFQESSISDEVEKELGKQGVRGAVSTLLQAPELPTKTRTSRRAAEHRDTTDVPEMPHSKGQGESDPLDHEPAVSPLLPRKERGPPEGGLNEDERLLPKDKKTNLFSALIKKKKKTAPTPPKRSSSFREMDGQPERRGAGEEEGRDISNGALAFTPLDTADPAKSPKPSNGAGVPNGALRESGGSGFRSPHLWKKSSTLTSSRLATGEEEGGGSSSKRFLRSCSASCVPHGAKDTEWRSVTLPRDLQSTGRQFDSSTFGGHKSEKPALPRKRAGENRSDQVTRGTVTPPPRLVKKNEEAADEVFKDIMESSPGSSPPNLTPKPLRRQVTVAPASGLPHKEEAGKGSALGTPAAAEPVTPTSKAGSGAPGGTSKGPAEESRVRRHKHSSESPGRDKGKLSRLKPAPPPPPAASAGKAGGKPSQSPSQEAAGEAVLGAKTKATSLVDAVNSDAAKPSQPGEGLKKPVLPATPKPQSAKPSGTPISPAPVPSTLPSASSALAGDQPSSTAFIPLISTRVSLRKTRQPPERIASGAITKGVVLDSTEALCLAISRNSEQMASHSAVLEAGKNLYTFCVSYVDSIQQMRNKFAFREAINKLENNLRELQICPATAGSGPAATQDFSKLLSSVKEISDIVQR
# Target sequence (Q13671 whole entry, looked up): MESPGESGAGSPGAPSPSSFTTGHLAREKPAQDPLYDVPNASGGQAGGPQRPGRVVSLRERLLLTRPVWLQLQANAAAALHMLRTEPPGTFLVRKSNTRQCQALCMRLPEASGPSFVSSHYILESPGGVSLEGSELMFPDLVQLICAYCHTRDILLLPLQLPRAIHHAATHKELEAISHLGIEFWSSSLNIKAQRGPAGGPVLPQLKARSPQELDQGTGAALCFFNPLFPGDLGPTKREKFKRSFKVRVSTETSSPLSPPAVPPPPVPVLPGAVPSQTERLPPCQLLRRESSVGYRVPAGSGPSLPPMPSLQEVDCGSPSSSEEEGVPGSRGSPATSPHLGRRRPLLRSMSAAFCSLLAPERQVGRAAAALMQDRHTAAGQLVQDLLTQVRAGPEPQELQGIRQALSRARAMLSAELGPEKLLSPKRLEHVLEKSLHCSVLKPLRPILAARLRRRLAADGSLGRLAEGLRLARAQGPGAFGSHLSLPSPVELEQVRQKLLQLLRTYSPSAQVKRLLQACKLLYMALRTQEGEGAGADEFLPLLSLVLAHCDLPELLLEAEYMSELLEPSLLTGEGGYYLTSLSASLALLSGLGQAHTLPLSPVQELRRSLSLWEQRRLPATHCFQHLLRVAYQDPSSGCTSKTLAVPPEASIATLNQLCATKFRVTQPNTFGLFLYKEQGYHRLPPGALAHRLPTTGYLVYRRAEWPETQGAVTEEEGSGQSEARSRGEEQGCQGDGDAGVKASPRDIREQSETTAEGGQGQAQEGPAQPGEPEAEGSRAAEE
# PDI inh: inhibitors of human protein disulfide isomerase; PDI insulin aggregation turbidity, A650, 90 min; hit rate 0.052% among 350,000; inhibition, % at 10 µM;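 active means mean inhibition across replicates of 30% or more, whatever share of single replicates reach that level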
# CAL PDZ FP-1: CAL PDZ (human) peptide binding inhibition; inhibition, % at 24.9 µM; AID 602252; purified CAL PDZ, TMR-peptide fluorescence polarization, 1 h; hit rate 0.92% among 300,000;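 active means mean inhibition of at least 30% with at least half of replicates also reaching 30%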;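 further: 0% = DMSO neutral control and 100% = excess unlabeled competitor peptide PRC23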
# CAL PDZ FP-2: human CAL PDZ-peptide interaction inhibition | Q9HD26 | purified CAL PDZ, TMR-peptide fluorescence polarization, 1 h | inhibition, % at 20 µM | hit rate 0.02% among 330,000 | AID 504414;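 active means highest replicate inhibition of at least 40%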;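 further: plate controls were DMSO neutral control wells for no effect and unlabeled competitor peptide control wells for full effect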
#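 Material: tagged CAL PDZ protein CerCALP, purified; buffer or medium: sodium phosphate/NaCl buffer pH 7.4 with TCEP, IgG, Thesit; also added: fluorescent TMR peptide probe; schedule: 1 h incubation at room temperature before polarization reading; technique: fluorescence polarization from S- and P-plane intensities, G-factor corrected; control set: unlabelled peptide and DMSO controls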
# ERp5 block: blocks human ERp5 reductase activity on insulin; hit rate 0.05% among 350,000; ERp5 insulin aggregation, absorbance 650 nm, 90 min; inhibition, % at 9.99 µM; Q15084;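 active means mean replicate inhibition above about 25%, with every replicate also reaching it, limit read from the data, passing the limit was not always enough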
# ERAP1 HTS inh: inhibitors of human ERAP1 aminopeptidase. recombinant ERAP1, Leu-AMC fluorescence, 60 min. AID 652197. inhibition, % at 10.7 µM. Q9NZ08. hit rate 0.15% among 340,000;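 active means mean replicate inhibition of at least 30%, or all replicates individually reaching that 30% level; inactive means mean below 30% and not every replicate reaching it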;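 further: 0% = neutral control wells and 100% = L-leucinethiol positive control wells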
# Rin1 Abl conf: confirmation of inhibitors of human Rin1-Abl interaction; shares compounds with Rin1-Abl PPI inh; TR-FRET Rin1-Abl binding, purified proteins; inhibition, % at 7.35 µM; hit rate 49% among 1,300
# GFP quench-1: quenches GFP fluorescence, counter-screen for Rin1-Abl inhibitors; shares compounds with Rin1-Abl PPI inh; inhibition, % at 6.75 µM; inhibitors/quenchers counterscreen; hit rate 8.5% among 1,300;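 further: ABL1-eGFP fusion protein alone without its partner RIN1-SBP; 0% = protein with vehicle and 100% = wells lacking protein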
# GFP quench dose: quenches GFP in dose response, Rin1-Abl counter-screen; IC50, µM; shares compounds with Rin1-Abl PPI inh; 230 tested, under 10 active; GFP fluorescence interference/quenching counterscreen; call rule not given here;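 further: ABL1-eGFP fusion protein alone without its RIN1 binding partner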
# GFP quench-2: counter-screen for Rin1-Abl interaction inhibitors: GFP fluorescence quenching; GFP fluorescence quenching counterscreen, biochemical; IC50, µM; 25 tested, under 10 active; shares compounds with Rin1-Abl PPI inh; call rule not given here
# * = called active by the depositor; · = no result shown. Sampled rows, rich in hits. Any-hit rate of the full collection: about 1.1%. Unless noted, no stated cut-off is given here; in the data, active means inhibition above about 6.5%; inactive means the rest.
SMILES,Rin1-Abl PPI inh,PDI inh,CAL PDZ FP-1,CAL PDZ FP-2,ERp5 block,ERAP1 HTS inh,Rin1 Abl conf,GFP quench-1,others
O=C(Cc1ccccc1)N1C[C@H]2[C@@H](c3ccccc31)[C@H](CO)N2Cc1ccccc1,·,·,·,·,0.9,-1.1,·,·,
CN(C)C1C(=O)C(C(N)=O)=C(O)C2(O)C(=O)C3=C(O)c4c(O)cccc4C(C)(O)C3C(O)C12 (stereo not given),24.8*,-4.7,20.3,-0.3,6.2,8.4,3.0,2.1,
Oc1ccc(CC2CC3CCN2CC3)cc1O (stereo not given),-1.2,0.0,-0.9,-2.6,·,·,·,·,
Clc1ccc2c(c1)C(OC1CN3CCC1CC3)c1ccccc1CS2 (stereo not given),9.7*,1.7,0.7,-1.7,-3.3,-2.9,2.8,0.3,
O=C(O)[C@H]1[C@H](CO)[C@H]2Cn3c(ccc(-c4ccccc4)c3=O)[C@@H]1N2CC1CCCCC1,·,·,·,·,-0.2,-0.1,·,·,
COc1ccc2c(c1O)-c1c(OC)c(OC)cc3c1[C@H](C2)N(C)CC3,1.1,-2.5,-4.4,-1.0,7.1,-2.9,·,·,
O=C(O)[C@@H]1[C@@H](CO)[C@@H]2Cn3c(ccc(-c4cccc(F)c4)c3=O)[C@H]1N2CCc1ccccc1,·,·,·,·,5.5,3.4,·,·,
Nc1c(C(=O)NCC2CCCO2)c2nc3ccccc3nc2n1Cc1ccco1 (stereo not given),-1.9,1.9,·,-0.2,-7.3,-4.1,·,·,
C[C@]12CC[C@H](O)CC1=CC(=O)C1C2CC[C@]2(C)C(=O)CCC12 (stereo not given in full),12.9*,2.5,2.3,-0.4,1.4,-2.8,6.2,-1.1,
COC(=O)[C@@H]1[C@@H](CO)[C@@H]2Cn3c(ccc(/C=C/c4ccccc4)c3=O)[C@H]1N2C(=O)C1CC1,·,·,·,·,-1.5,-1.7,·,·,
NC(=O)C1(N2CCCCC2)CCN(Cc2ccccc2)CC1,7.9*,-4.2,-2.8,-0.4,0.1,0.6,-0.3,0.4,
O=C1CNC[C@H]2[C@@H](c3ccc(Br)cc3)[C@@H](CO)N12,·,·,·,·,1.4,-3.0,·,·,
COC(=O)[C@H]1[C@H](CO)[C@H]2Cn3c(cccc3=O)[C@@H]1N2CCc1ccccc1,·,·,·,·,-0.4,0.4,·,·,
CCOC(=O)c1c(NS(=O)(=O)c2ccccc2)n(CCCOC)c2nc3ccccc3nc12,33.4*,-13.7,2.3,-0.3,·,·,0.6,0.4,
CC/C(CC(c1ccccc1)c1c(O)c2ccccc2oc1=O)=N\NC(N)=S (stereo not given),5.9*,-6.9,65.4*,-0.8,·,·,5.2,0.3,
O=C(Cc1ccccn1)N1CCCCN2[C@@H](CO)[C@@H](c3ccc(Br)cc3)[C@@H]2C1,·,·,·,·,-0.8,3.4,·,·,
O=C(Cc1cccnc1)N1CCCCN2[C@@H](CO)[C@@H](c3ccc(C#CC4CC4)cc3)[C@@H]2C1,·,·,·,·,1.1,0.0,·,·,
CSCCC(c1nnnn1C1CCCCC1)N1CCC(n2c(=O)[nH]c3ccccc32)CC1 (stereo not given),52.7*,·,·,·,-2.4,-3.2,44.2*,-1.9,GFP quench dose=>67.5
Oc1ccc(C[C@H]2NCCc3cc(O)c(O)cc32)cc1O,62.4*,7.4,-4.6,·,0.8,0.5,70.4*,3.8,GFP quench dose=>67.5
CC(C)(C)n1nnnc1C(CCc1ccccc1)N1CCC(n2c(=O)[nH]c3ccccc32)CC1 (stereo not given),17.1*,·,·,·,2.8,-0.4,11.2*,-1.4,
O=c1[nH]c2ccccc2n1C1CCN(C(CCc2ccccc2)c2nnnn2C2CCCCC2)CC1 (stereo not given),26.9*,·,·,·,-0.4,·,14.5*,-0.2,
COCC#Cc1ccc([C@@H]2[C@@H](CO)N3CCCCN(C(=O)Cc4ccccn4)C[C@@H]23)cc1,·,·,·,·,-10.9,-3.0,·,·,
COc1ccc(Cn2c(N)c(C(=O)NCc3ccco3)c3nc4ccccc4nc32)cc1OC,15.3*,-6.8,-4.0,-0.9,·,·,-3.9,-0.2,
CCOC(=O)N1CCC(NC(=O)CCc2nc(C3=CCN(C)CC3)no2)CC1,69.6*,1.4,0.6,-2.3,-12.4,-3.9,50.0*,-0.3,GFP quench dose=>67.5;GFP quench-2=>67.5
COCCCn1c(N)c(C(=O)OCCOC)c2nc3ccccc3nc21,0.1,-3.1,-3.3,-1.3,·,·,·,·,
SMILES,Rin1-Abl PPI inh,PDI inh,CAL PDZ FP-1,CAL PDZ FP-2,ERp5 block,ERAP1 HTS inh,Rin1 Abl conf,GFP quench-1,others
C=Cc1cc(OC)c2c(c1)c(=O)oc1c2cc(OC)c2c(O)ccc(C3OC(C)C(O)C(C)(O)C3O)c21 (stereo not given),21.5*,2.4,-2.2,-0.6,-4.9,2.2,-5.0,1.0,
COc1ccc(C(CC(C)=O)c2c(O)c3ccccc3oc2=O)cc1OC (stereo not given),1.8,2.0,·,·,5.3,4.8,·,·,
O=c1[nH]c2ccccc2n1C1CCN(C(CCc2ccccc2)c2nnnn2Cc2ccccc2)CC1 (stereo not given),1.2,·,·,·,-8.8,0.9,·,·,
Nc1c(C(=O)NC2CCCC2)c2nc3ccccc3nc2n1CC1CCCO1 (stereo not given),19.2*,-5.7,-0.3,-2.8,·,·,1.3,0.6,
COC(=O)[C@H]1[C@H](CO)[C@H]2Cn3c(ccc(C4=CCCCC4)c3=O)[C@@H]1N2CC1CC1,·,·,·,·,-1.0,-1.9,·,·,
O=C(Cc1ccncc1)N1CCCCN2[C@@H](CO)[C@@H](c3ccc(C#CC4(O)CCCC4)cc3)[C@@H]2C1,·,·,·,·,-3.3,2.0,·,·,
COCCCNC(=O)c1c(N)n(Cc2ccco2)c2nc3ccccc3nc12,-1.5,8.3,·,·,-2.1,-47.4,·,·,
CSCCC(c1nnnn1C1CCCC1)N1CCC(n2c(=O)[nH]c3ccccc32)CC1 (stereo not given),19.2*,·,·,·,3.9,4.8,19.7*,-2.1,GFP quench dose=>67.5
COC(=O)[C@H]1[C@H](CO)[C@H]2Cn3c(ccc(-c4ccccc4F)c3=O)[C@@H]1N2Cc1ccncc1,·,·,·,·,-5.3,-1.8,·,·,
NC(=O)c1cn(C2CCCCC2)c2ccccc2c1=O,10.1*,8.4,-5.7,-1.3,-0.4,2.2,11.3*,-0.3,
CSCCC(c1nnnn1Cc1ccccc1)N1CCC(n2c(=O)[nH]c3ccccc32)CC1 (stereo not given),4.9,·,·,·,3.4,0.4,·,·,
CCCN1CCc2cccc3c2[C@H]1Cc1ccc(O)c(O)c1-3,11.8*,5.4,-1.0,0.4,·,·,5.9,8.6*,
O=C(O)[C@@H]1[C@@H](CO)[C@@H]2Cn3c(ccc(-c4ccccc4)c3=O)[C@H]1N2S(=O)(=O)c1ccccc1F,·,·,·,·,17.8,1.3,·,·,
